Measurements as given in ChEMBL document CHEMBL1154290, “Synthesis and in vitro autoradiographic evaluation of a novel high-affinity radioiodinated ligand for imaging brain cannabinoid subtype-1 receptors” (Bioorg Med Chem Lett, 2009).
Blank lines part the entries; values can stand above or below the compound they belong to.

What was measured:
Cannabinoid receptor 1 = Cannabinoid receptor 1 (Homo sapiens, UniProt P21554)
Cannabinoid receptor 2 = Cannabinoid receptor 2 (Homo sapiens, UniProt P34972); experiment: Displacement of [3H]CP-55940 from CB2 receptor by scintillation counting
Chain of Cannabinoid receptor 2 (P34972 whole entry): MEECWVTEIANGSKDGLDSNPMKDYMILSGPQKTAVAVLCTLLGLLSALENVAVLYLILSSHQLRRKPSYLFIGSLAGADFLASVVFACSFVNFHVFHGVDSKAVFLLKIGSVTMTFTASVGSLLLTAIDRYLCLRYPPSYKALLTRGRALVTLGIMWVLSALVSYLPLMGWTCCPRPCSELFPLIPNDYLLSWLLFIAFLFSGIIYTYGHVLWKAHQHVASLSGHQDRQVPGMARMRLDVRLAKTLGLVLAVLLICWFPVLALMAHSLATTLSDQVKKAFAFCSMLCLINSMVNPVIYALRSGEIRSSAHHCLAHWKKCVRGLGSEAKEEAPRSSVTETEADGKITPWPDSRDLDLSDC
Summary of the method: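 CB2 affinity given as Ki from radioligand displacement, reported as mean ± SD of three determinations.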

[1] = molecular target: 5-hydroxytryptamine receptor 1A (Homo sapiens, UniProt P08908); experiment: Displacement of [3H]8OH-DPAT from 5HT1A receptor at 10 uM by scintillation counting
Chain of 5-hydroxytryptamine receptor 1A (P08908 whole entry): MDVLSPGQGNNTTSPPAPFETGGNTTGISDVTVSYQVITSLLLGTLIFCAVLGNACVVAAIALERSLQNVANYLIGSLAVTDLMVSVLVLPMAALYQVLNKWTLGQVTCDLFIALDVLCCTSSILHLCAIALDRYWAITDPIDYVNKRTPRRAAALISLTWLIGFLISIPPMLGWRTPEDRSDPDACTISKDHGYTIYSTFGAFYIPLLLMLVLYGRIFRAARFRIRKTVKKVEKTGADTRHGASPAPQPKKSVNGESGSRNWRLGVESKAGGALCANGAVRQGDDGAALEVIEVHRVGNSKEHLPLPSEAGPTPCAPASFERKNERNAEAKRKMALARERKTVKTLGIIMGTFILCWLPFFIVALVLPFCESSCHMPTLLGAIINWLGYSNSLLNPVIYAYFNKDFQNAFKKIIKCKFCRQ

[2] = molecular target: Alpha-2C adrenergic receptor (Homo sapiens, UniProt P18825); experiment: Displacement of [125I]Iodoclonidine from alpha-2C adrenergic receptor at 10 uM by scintillation counting
Chain of Alpha-2C adrenergic receptor (P18825 whole entry): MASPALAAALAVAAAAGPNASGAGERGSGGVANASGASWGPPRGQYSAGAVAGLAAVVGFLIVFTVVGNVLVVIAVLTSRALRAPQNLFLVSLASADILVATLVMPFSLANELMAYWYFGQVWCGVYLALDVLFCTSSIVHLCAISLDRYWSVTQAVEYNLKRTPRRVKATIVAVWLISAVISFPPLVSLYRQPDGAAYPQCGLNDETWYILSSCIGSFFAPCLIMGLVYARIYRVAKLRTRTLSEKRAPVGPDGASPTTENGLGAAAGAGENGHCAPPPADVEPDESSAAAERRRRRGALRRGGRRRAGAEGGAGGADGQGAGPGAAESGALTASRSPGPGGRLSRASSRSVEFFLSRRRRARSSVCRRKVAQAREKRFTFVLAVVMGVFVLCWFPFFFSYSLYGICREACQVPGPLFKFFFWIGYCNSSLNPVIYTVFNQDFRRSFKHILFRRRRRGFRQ

[3] = molecular target: Kappa-type opioid receptor (Homo sapiens, UniProt P41145); experiment: Displacement of [3H]U69593 from kappa opioid receptor at 10 uM by scintillation counting
Mu-type opioid receptor = Mu-type opioid receptor (Homo sapiens, UniProt P35372); experiment: Displacement of [3H]DAMGO from mu opioid at 10 uM by scintillation counting
Chain of Mu-type opioid receptor (P35372 whole entry): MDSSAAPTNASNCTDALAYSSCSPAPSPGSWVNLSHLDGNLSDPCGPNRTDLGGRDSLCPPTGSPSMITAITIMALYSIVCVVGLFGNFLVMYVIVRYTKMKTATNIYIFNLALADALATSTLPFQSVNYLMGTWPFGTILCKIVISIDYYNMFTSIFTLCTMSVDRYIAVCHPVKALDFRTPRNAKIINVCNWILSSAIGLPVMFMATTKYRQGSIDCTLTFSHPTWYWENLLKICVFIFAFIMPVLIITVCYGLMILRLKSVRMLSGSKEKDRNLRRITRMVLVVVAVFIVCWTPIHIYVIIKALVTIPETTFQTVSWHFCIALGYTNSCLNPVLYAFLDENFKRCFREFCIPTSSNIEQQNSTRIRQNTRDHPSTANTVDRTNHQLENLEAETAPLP

Translocator protein = Translocator protein (Homo sapiens, UniProt P30536); experiment: Displacement of [3H]PK11195 from TSPO at 10 uM by scintillation counting
Chain of Translocator protein (P30536 whole entry): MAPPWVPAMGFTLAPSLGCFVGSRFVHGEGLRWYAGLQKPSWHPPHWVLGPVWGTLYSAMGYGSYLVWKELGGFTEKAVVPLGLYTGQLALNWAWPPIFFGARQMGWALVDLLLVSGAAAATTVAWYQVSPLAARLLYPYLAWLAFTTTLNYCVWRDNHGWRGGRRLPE

[4] = molecular target: Alpha-1B adrenergic receptor (Homo sapiens) (UniProt P35368); experiment: Displacement of [3H]Prazosin from alpha-1B adrenergic receptor at 10 uM by scintillation counting; details: tested as the 125I-labelled form
Summary of the method: (§1)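 Receptor-panel selectivity screen: test ligand at a single 10 μM concentration. Each site is assayed by inhibition of binding of its radioligand, read out as percent inhibition (n = 4).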

[5] = molecular target: Alpha-2A adrenergic receptor (Homo sapiens) (UniProt P08913); experiment: Displacement of [3H]Clonidine from alpha-2A adrenergic receptor at 10 uM by scintillation counting; details: tested as the 125I-labelled form
Summary of the method: as §1

[6] = molecular target: Alpha-2B adrenergic receptor (Homo sapiens) (UniProt P18089); experiment: Displacement of [3H]Clonidine from alpha-2B adrenergic receptor at 10 uM by scintillation counting; details: tested as the 125I-labelled form
Summary of the method: as §1

[7] = molecular target: Beta-1 adrenergic receptor (Homo sapiens) (UniProt P08588); experiment: Displacement of [125I]Iodopindolol from beta-1 adrenergic receptor at 10 uM by scintillation counting; details: tested as the 125I-labelled form
Chain of Beta-1 adrenergic receptor (Homo sapiens) (P08588 whole entry, looked up): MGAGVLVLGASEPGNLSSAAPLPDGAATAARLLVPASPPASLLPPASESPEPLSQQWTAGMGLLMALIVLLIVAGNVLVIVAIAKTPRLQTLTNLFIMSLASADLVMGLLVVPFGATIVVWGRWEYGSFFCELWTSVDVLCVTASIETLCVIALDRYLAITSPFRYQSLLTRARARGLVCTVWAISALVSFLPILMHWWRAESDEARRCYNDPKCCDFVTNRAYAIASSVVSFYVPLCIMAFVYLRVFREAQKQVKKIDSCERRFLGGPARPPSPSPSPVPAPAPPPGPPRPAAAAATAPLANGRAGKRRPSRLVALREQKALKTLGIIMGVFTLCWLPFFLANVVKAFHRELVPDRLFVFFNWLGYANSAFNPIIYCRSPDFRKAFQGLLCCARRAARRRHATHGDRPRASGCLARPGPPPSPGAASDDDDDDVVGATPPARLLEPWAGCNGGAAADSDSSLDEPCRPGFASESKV

[8] = molecular target: Beta-2 adrenergic receptor (Homo sapiens) (UniProt P07550); experiment: Displacement of [125I]Iodopindolol from beta2 adrenergic receptor at 10 uM by scintillation counting; details: tested as the 125I-labelled form
[9] = molecular target: Beta-3 adrenergic receptor (Homo sapiens) (UniProt P13945); experiment: Displacement of [125I]Iodopindolol from beta3 adrenergic receptor at 10 uM by scintillation counting; details: tested as the 125I-labelled form
[10] = molecular target: D(1A) dopamine receptor (Homo sapiens) (UniProt P21728); experiment: Displacement of [3H]SCH233930 from dopamine D 1 ( receptor) at 10 uM by scintillation counting; details: tested as the 125I-labelled form
Summary of the method: as §1

[11] = molecular target: D(2) dopamine receptor (Homo sapiens) (UniProt P14416); experiment: Displacement of [3H]N-methylspiperone from dopamine D 2( receptor) at 10 uM by scintillation counting; details: tested as the 125I-labelled form
Summary of the method: as §1

[12] = molecular target: D(3) dopamine receptor (Homo sapiens) (UniProt P35462); experiment: Displacement of [3H]N-methylspiperone from dopamine D 3 ( receptor) at 10 uM by scintillation counting; details: tested as the 125I-labelled form
Summary of the method: as §1

[13] = molecular target: D(4) dopamine receptor (Homo sapiens) (UniProt P21917); experiment: Displacement of [3H]N-methylspiperone from dopamine D 4 ( receptor) at 10 uM by scintillation counting; details: tested as the 125I-labelled form
Summary of the method: as §1

[14] = molecular target: Delta-type opioid receptor (Homo sapiens) (UniProt P41143); experiment: Displacement of [3H]DADLE from delta opioid receptor at 10 uM by scintillation counting; details: tested as the 125I-labelled form
Summary of the method: as §1

[15] = molecular target: Histamine H1 receptor (Homo sapiens) (UniProt P35367); experiment: Displacement of [3H]Pyrilamine from histamine H1 (receptor) at 10 uM by scintillation counting; details: tested as the 125I-labelled form
Summary of the method: as §1

[16] = molecular target: Histamine H2 receptor (Homo sapiens) (UniProt P25021); experiment: Displacement of [3H]Pyrilamine from histamine H2 (receptor) at 10 uM by scintillation counting; details: tested as the 125I-labelled form
Chain of Histamine H2 receptor (Homo sapiens) (P25021 whole entry): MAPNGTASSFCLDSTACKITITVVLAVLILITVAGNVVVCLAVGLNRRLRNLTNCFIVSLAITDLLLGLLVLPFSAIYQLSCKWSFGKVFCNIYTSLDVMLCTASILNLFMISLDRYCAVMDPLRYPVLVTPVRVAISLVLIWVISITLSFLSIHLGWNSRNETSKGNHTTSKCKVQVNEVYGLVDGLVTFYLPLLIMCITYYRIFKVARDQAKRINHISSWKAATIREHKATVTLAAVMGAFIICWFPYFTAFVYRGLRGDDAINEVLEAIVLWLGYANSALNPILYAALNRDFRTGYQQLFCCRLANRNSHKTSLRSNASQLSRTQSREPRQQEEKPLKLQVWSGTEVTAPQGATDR
Summary of the method: as §1

[17] = molecular target: Histamine H3 receptor (Homo sapiens) (UniProt Q9Y5N1); experiment: Displacement of [3H]alpha-methylhistamine from histamine H3 (receptor) at 10 uM by scintillation counting; details: tested as the 125I-labelled form
Summary of the method: as §1

[18] = molecular target: Histamine H4 receptor (Homo sapiens) (UniProt Q9H3N8); experiment: Displacement of [3H]Histamine from histamine H4 (receptor) at 10 uM by scintillation counting; details: tested as the 125I-labelled form
Summary of the method: as §1

[19] = molecular target: Muscarinic acetylcholine receptor M1 (Homo sapiens) (UniProt P11229); experiment: Displacement of [3H]QNB from Muscarinic acetylcholine receptor M1 at 10 uM by scintillation counting; details: tested as the 125I-labelled form
Chain of Muscarinic acetylcholine receptor M1 (Homo sapiens) (P11229 whole entry): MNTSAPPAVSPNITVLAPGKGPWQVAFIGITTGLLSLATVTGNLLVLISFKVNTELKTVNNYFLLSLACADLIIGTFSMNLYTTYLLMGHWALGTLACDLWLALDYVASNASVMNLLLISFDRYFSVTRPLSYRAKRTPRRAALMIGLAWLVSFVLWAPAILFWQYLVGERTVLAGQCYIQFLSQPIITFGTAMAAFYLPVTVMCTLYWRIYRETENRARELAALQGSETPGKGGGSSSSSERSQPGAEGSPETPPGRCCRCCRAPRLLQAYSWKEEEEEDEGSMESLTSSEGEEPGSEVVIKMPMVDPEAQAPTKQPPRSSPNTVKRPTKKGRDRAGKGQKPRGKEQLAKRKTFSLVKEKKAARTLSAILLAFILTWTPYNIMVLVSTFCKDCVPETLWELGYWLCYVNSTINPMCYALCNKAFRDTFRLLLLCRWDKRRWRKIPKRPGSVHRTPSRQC
Summary of the method: as §1

[20] = molecular target: Muscarinic acetylcholine receptor M2 (Homo sapiens) (UniProt P08172); experiment: Displacement of [3H]QNB from Muscarinic acetylcholine receptor M2 at 10 uM by scintillation counting; details: tested as the 125I-labelled form
Summary of the method: as §1

[21] = molecular target: Muscarinic acetylcholine receptor M3 (Homo sapiens) (UniProt P20309); experiment: Displacement of [3H]QNB from Muscarinic acetylcholine receptor M3 at 10 uM by scintillation counting; details: tested as the 125I-labelled form
Summary of the method: as §1

[22] = molecular target: Muscarinic acetylcholine receptor M4 (Homo sapiens) (UniProt P08173); experiment: Displacement of [3H]QNB from Muscarinic acetylcholine receptor M4 at 10 uM by scintillation counting; details: tested as the 125I-labelled form
Summary of the method: as §1

[23] = molecular target: Muscarinic acetylcholine receptor M5 (Homo sapiens) (UniProt P08912); experiment: Displacement of [3H]QNB from Muscarinic acetylcholine receptor M5 at 10 uM by scintillation counting; details: tested as the 125I-labelled form
Summary of the method: as §1

[24] = molecular target: Sodium-dependent noradrenaline transporter (Homo sapiens) (UniProt P23975); experiment: Displacement of [3H]Nisoxetine from NET at 10 uM by scintillation counting; details: tested as the 125I-labelled form
Summary of the method: as §1

[25] = molecular target: Sodium-dependent serotonin transporter (Homo sapiens) (UniProt P31645); experiment: Displacement of [3H]Citalopram from SERT at 10 uM by scintillation counting; details: tested as the 125I-labelled form
Summary of the method: as §1

[26] = molecular target: Sigma non-opioid intracellular receptor 1 (Homo sapiens) (UniProt Q99720); experiment: Displacement of [3H]Pentazocine from sigma1 opioid receptor at 10 uM by scintillation counting; details: tested as the 125I-labelled form
Summary of the method: as §1

[27] = Displacement of [3H]DTG from […] opioid receptor at 10 uM by scintillation counting; details: tested as the 125I-labelled form
Summary of the method: as §1

[28] = molecular target: Vasopressin V1a receptor (Homo sapiens) (UniProt P37288); experiment: Displacement of [3H]vasopressin from vasopressin1A receptor at 10 uM by scintillation counting; details: tested as the 125I-labelled form
Summary of the method: as §1

[29] = molecular target: Vasopressin V1b receptor (Homo sapiens) (UniProt P47901); experiment: Displacement of [3H]vasopressin from vasopressin1B receptor at 10 uM by scintillation counting; details: tested as the 125I-labelled form
Summary of the method: as §1

[30] = molecular target: Vasopressin V2 receptor (Homo sapiens) (UniProt P30518); experiment: Displacement of [3H]vasopressin from vasopressin2 receptor at 10 uM by scintillation counting; details: tested as the 125I-labelled form
Chain of Vasopressin V2 receptor (Homo sapiens) (P30518 whole entry): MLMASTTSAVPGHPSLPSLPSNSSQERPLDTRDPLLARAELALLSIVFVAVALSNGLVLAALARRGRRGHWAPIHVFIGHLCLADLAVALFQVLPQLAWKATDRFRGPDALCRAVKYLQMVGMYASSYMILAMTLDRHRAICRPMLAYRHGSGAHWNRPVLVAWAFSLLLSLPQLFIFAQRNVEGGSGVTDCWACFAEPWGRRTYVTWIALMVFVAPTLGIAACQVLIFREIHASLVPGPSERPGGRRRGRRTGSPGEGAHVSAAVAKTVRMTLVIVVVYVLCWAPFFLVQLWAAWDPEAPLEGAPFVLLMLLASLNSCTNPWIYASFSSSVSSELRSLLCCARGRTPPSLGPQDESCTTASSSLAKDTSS
Summary of the method: as §1

[31] = molecular target: 5-hydroxytryptamine receptor 1B (Homo sapiens) (UniProt P28222); experiment: Displacement [3H]GR127543 from 5HT1B (receptor) at 10 uM by scintillation counting; details: tested as the 125I-labelled form
Summary of the method: as §1

[32] = molecular target: 5-hydroxytryptamine receptor 2C (Homo sapiens) (UniProt P28335); experiment: Inhibition of radioligand binding to 5HT1C (receptor) at 10 uM; details: tested as the 125I-labelled form
Chain of 5-hydroxytryptamine receptor 2C (Homo sapiens) (P28335 whole entry): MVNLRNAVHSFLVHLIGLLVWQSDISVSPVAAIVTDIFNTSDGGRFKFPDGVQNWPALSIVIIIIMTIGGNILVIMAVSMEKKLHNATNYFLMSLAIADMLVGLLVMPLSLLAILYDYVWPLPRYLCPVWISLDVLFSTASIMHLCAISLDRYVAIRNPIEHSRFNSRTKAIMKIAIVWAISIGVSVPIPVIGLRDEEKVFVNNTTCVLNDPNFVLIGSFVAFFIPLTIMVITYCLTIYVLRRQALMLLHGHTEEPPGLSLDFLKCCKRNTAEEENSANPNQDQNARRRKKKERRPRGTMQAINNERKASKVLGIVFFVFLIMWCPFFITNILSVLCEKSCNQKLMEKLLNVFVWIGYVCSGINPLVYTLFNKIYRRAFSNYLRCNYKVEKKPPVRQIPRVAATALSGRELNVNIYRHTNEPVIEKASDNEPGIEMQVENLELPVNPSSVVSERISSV
Summary of the method: as §1

[33] = molecular target: 5-hydroxytryptamine receptor 1D (Homo sapiens) (UniProt P28221); experiment: Displacement [3H]GR127543 from 5HT1D (receptor) at 10 uM by scintillation counting; details: tested as the 125I-labelled form
Chain of 5-hydroxytryptamine receptor 1D (Homo sapiens) (P28221 whole entry): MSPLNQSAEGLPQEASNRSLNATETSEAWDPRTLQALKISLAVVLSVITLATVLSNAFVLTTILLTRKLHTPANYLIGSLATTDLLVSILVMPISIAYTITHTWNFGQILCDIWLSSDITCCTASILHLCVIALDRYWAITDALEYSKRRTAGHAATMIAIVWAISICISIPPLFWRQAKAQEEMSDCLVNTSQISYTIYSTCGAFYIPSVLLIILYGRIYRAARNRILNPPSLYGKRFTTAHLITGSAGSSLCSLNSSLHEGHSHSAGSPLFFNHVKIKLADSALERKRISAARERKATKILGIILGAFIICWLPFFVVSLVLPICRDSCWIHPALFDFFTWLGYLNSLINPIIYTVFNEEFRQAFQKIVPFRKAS
Summary of the method: as §1

[34] = molecular target: 5-hydroxytryptamine receptor 1E (Homo sapiens) (UniProt P28566); experiment: Displacement of [3H]5-HT from 5HT1E (receptor) at 10 uM by scintillation counting; details: tested as the 125I-labelled form
Summary of the method: as §1

[35] = molecular target: 5-hydroxytryptamine receptor 2A (Homo sapiens) (UniProt P28223); experiment: Displacement of [3H]Ketanserin from 5HT2A (receptor) at 10 uM by scintillation counting; details: tested as the 125I-labelled form
Chain of 5-hydroxytryptamine receptor 2A (Homo sapiens) (P28223 whole entry): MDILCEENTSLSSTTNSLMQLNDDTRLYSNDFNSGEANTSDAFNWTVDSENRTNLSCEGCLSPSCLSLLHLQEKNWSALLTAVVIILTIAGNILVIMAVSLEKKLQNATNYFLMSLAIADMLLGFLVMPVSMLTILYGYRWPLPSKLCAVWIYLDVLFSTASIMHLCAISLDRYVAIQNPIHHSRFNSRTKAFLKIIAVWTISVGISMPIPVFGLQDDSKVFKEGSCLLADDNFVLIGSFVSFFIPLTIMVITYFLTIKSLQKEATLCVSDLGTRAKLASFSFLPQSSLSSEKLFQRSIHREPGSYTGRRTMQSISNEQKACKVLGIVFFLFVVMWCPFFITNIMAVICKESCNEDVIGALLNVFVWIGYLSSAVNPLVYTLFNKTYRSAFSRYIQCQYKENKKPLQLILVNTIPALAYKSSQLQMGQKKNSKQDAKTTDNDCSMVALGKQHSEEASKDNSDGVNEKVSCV
Summary of the method: as §1

[36] = molecular target: 5-hydroxytryptamine receptor 2B (Homo sapiens) (UniProt P41595); experiment: Displacement of [3H]LSD from 5HT2B (receptor) at 10 uM by scintillation counting; details: tested as the 125I-labelled form
Summary of the method: as §1

[37] = molecular target: 5-hydroxytryptamine receptor 2C (Homo sapiens) (UniProt P28335); experiment: Displacement of [3H]Mesulergine from 5HT2C (receptor) at 10 uM by scintillation counting; details: tested as the 125I-labelled form
Summary of the method: as §1

[38] = molecular target: 5-hydroxytryptamine receptor 3A (Homo sapiens) (UniProt P46098); experiment: Displacement of [3H]LY278584 from 5HT3 (receptor) at 10 uM by scintillation counting; details: tested as the 125I-labelled form
Summary of the method: as §1

[39] = molecular target: 5-hydroxytryptamine receptor 5A (Homo sapiens) (UniProt P47898); experiment: Displacement of [3H]LSD from 5HT5A (receptor) at 10 uM by scintillation counting; details: tested as the 125I-labelled form
Summary of the method: as §1

[40] = molecular target: 5-hydroxytryptamine receptor 6 (Homo sapiens) (UniProt P50406); experiment: Displacement of [3H]LSD from 5HT6 (receptor) at 10 uM by scintillation counting; details: tested as the 125I-labelled form
Summary of the method: as §1

[41] = molecular target: 5-hydroxytryptamine receptor 7 (Homo sapiens) (UniProt P34969); experiment: Displacement of [3H]LSD from 5HT7 (receptor) at 10 uM by scintillation counting; details: tested as the 125I-labelled form
Summary of the method: as §1

[42] = molecular target: Alpha-1A adrenergic receptor (Homo sapiens) (UniProt P35348); experiment: Displacement of [3H]Prazosin from alpha-1A adrenergic receptor at 10 uM by scintillation counting; details: tested as the 125I-labelled form
Summary of the method: as §1

Ki (Cannabinoid receptor 1): 3.4 nM
Ki (Cannabinoid receptor 2): 548 nM
Ki [1]: 93.5 nM
Ki [2]: > 10000 nM
Ki [3]: 1480 nM
Ki (Mu-type opioid receptor): 1500 nM
Ki (Translocator protein): 3170 nM
Structure (SMILES): COc1ccc(-c2c(C#N)c(C(=O)NN3CCCCC3)nn2-c2ccccc2[125I])cc1

inhibition [4]: < 50%
inhibition [5]: < 50%
inhibition [6]: < 50%
inhibition [7]: < 50%
inhibition [8]: < 50%
inhibition [9]: < 50%
inhibition [10]: < 50%
inhibition [11]: < 50%
inhibition [12]: < 50%
inhibition [13]: < 50%
inhibition [14]: < 50%
inhibition [15]: < 50%
inhibition [16]: < 50%
inhibition [17]: < 50%
inhibition [18]: < 50%
inhibition [19]: < 50%
inhibition [20]: < 50%
inhibition [21]: < 50%
inhibition [22]: < 50%
inhibition [23]: < 50%
inhibition [24]: < 50%
inhibition [25]: < 50%
inhibition [26]: < 50%
inhibition [27]: < 50%
inhibition [28]: < 50%
inhibition [29]: < 50%
inhibition [30]: < 50%
inhibition [31]: < 50%
inhibition [32]: < 50%
inhibition [33]: < 50%
inhibition [34]: < 50%
inhibition [35]: < 50%
inhibition [36]: < 50%
inhibition [37]: < 50%
inhibition [38]: < 50%
inhibition [39]: < 50%
inhibition [40]: < 50%
inhibition [41]: < 50%
inhibition [42]: < 50%
Structure (SMILES): COc1ccc(-c2c(C#N)c(C(=O)NN3CCCCC3)nn2-c2ccccc2I)cc1
